Data reported in ChEMBL document CHEMBL3297693, “Novel 3-arylfuran-2(5H)-one-fluoroquinolone hybrid: design, synthesis and evaluation as antibacterial agent” (Bioorg Med Chem, 2014).
In brackets after ≈: the same amount, converted by molar mass.

Tested on: Escherichia coli
Assay: Antimicrobial activity against multiple drug-resistant Escherichia coli ATCC 35218 after 8 to 10 hrs by MTT proliferation assay
Format: functional
Summary of the method: (§1)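 Broth microdilution in LB medium in 96-well plates, inoculum about 10⁵ cfu/mL, serially diluted compounds, sterile medium as blank control. MTT (3 mg/mL in PBS) added, then 4–5 h at room temperature. Dye extracted with SDS lysis buffer (10% SDS, 5% isopropanol, pH about 3.5) for 8–10 h at room temperature. Absorbance read at 570 nm, control OD 1.0–2.0. MIC₅₀ reported.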
`CCn1cc(C(=O)O)c(=O)c2cc(F)c(N3CCN(CCOC4=C(c5ccccc5)C(=O)OC4)CC3)cc21` gave an MIC50 of over 25 µg/mL.
`CCn1cc(C(=O)O)c(=O)c2cc(F)c(N3CCN(CCOC4=C(c5ccccc5)C(=O)OC4)CC3)nc21` showed an MIC50 of 5.6 µg/mL (≈ 10.7 µM).
In the case of `O=C1OCC(OCCN2CCN(c3cc4c(cc3F)c(=O)c(C(=O)O)cn4-c3ccc(F)cc3)CC2)=C1c1ccccc1`, the MIC50 is reported as 1.2 µg/mL (≈ 2.04 µM).
`O=C1OCC(OCCN2CCN(c3cc4c(cc3F)c(=O)c(C(=O)O)cn4C3CC3)CC2)=C1c1ccccc1` gave an MIC50 of 1 µg/mL (≈ 1.87 µM).
Compound `CCn1cc(C(=O)O)c(=O)c2cc(F)c(N3CCN(CCOC4=C(c5ccccc5F)C(=O)OC4)CC3)cc21` has an MIC50 of 2.7 µg/mL (≈ 5 µM).
With `CCn1cc(C(=O)O)c(=O)c2cc(F)c(N3CCN(CCOC4=C(c5ccccc5F)C(=O)OC4)CC3)nc21` the MIC50 was 2.6 µg/mL (≈ 4.81 µM).
Compound `O=C1OCC(OCCN2CCN(c3cc4c(cc3F)c(=O)c(C(=O)O)cn4-c3ccc(F)cc3)CC2)=C1c1ccccc1F` has an MIC50 of 0.67 µg/mL (≈ 1.11 µM).
`O=C1OCC(OCCN2CCN(c3cc4c(cc3F)c(=O)c(C(=O)O)cn4C3CC3)CC2)=C1c1ccccc1F` showed an MIC50 of 0.11 µg/mL (≈ 0.199 µM).
Compound `O=C1OCC(OCCN2CCN(c3cc4c(cc3F)c(=O)c(C(=O)O)cn4C3CC3)CC2)=C1c1ccc(F)cc1` has an MIC50 of 0.37 µg/mL (≈ 0.671 µM).
In the case of `O=C1OCC(OCCN2CCN(c3cc4c(cc3F)c(=O)c(C(=O)O)cn4-c3ccc(F)cc3)CC2)=C1c1ccc(F)cc1`, the MIC50 is reported as 1.1 µg/mL (≈ 1.82 µM).
For `CCn1cc(C(=O)O)c(=O)c2cc(F)c(N3CCN(CCOC4=C(c5ccccc5Cl)C(=O)OC4)CC3)cc21`, the MIC50 was 2.5 µg/mL (≈ 4.5 µM).
With `O=C1OCC(OCCN2CCN(c3cc4c(cc3F)c(=O)c(C(=O)O)cn4-c3ccc(F)cc3)CC2)=C1c1ccccc1Cl` the MIC50 was 0.72 µg/mL (≈ 1.16 µM).
With `CCn1cc(C(=O)O)c(=O)c2cc(F)c(N3CCN(CCOC4=C(c5cccc(Cl)c5)C(=O)OC4)CC3)nc21` the MIC50 was 2.9 µg/mL (≈ 5.21 µM).
For `O=C1OCC(OCCN2CCN(c3cc4c(cc3F)c(=O)c(C(=O)O)cn4-c3ccc(F)cc3)CC2)=C1c1cccc(Cl)c1`, the MIC50 was 0.89 µg/mL (≈ 1.43 µM).

Tested on: Bacillus subtilis
Assay: Antimicrobial activity against tetracycline-resistant Bacillus subtilis ATCC 6633 after 8 to 10 hrs by MTT proliferation assay
Format: functional
Summary of the method: as §1
With `CCn1cc(C(=O)O)c(=O)c2cc(F)c(N3CCN(CCOC4=C(c5ccccc5)C(=O)OC4)CC3)cc21` the MIC50 was 16.6 µg/mL (≈ 31.8 µM).
With `CCn1cc(C(=O)O)c(=O)c2cc(F)c(N3CCN(CCOC4=C(c5ccccc5)C(=O)OC4)CC3)nc21` the MIC50 was 12.6 µg/mL (≈ 24.1 µM).
For `O=C1OCC(OCCN2CCN(c3cc4c(cc3F)c(=O)c(C(=O)O)cn4-c3ccc(F)cc3)CC2)=C1c1ccccc1`, the MIC50 was 0.6 µg/mL (≈ 1.02 µM).
With `O=C1OCC(OCCN2CCN(c3cc4c(cc3F)c(=O)c(C(=O)O)cn4C3CC3)CC2)=C1c1ccccc1` the MIC50 was 0.23 µg/mL (≈ 0.431 µM).
`CCn1cc(C(=O)O)c(=O)c2cc(F)c(N3CCN(CCOC4=C(c5ccccc5F)C(=O)OC4)CC3)cc21` gave an MIC50 of 2.4 µg/mL (≈ 4.45 µM).
In the case of `CCn1cc(C(=O)O)c(=O)c2cc(F)c(N3CCN(CCOC4=C(c5ccccc5F)C(=O)OC4)CC3)nc21`, the MIC50 is reported as 1.6 µg/mL (≈ 2.96 µM).
`O=C1OCC(OCCN2CCN(c3cc4c(cc3F)c(=O)c(C(=O)O)cn4-c3ccc(F)cc3)CC2)=C1c1ccccc1F` showed an MIC50 of 0.2 µg/mL (≈ 0.33 µM).
For `O=C1OCC(OCCN2CCN(c3cc4c(cc3F)c(=O)c(C(=O)O)cn4C3CC3)CC2)=C1c1ccccc1F`, the MIC50 was 0.09 µg/mL (≈ 0.163 µM).
For `O=C1OCC(OCCN2CCN(c3cc4c(cc3F)c(=O)c(C(=O)O)cn4C3CC3)CC2)=C1c1ccc(F)cc1`, the MIC50 was 0.16 µg/mL (≈ 0.29 µM).
Compound `O=C1OCC(OCCN2CCN(c3cc4c(cc3F)c(=O)c(C(=O)O)cn4-c3ccc(F)cc3)CC2)=C1c1ccc(F)cc1` has an MIC50 of 0.2 µg/mL (≈ 0.33 µM).
In the case of `CCn1cc(C(=O)O)c(=O)c2cc(F)c(N3CCN(CCOC4=C(c5ccccc5Cl)C(=O)OC4)CC3)cc21`, the MIC50 is reported as 0.9 µg/mL (≈ 1.62 µM).
In the case of `O=C1OCC(OCCN2CCN(c3cc4c(cc3F)c(=O)c(C(=O)O)cn4-c3ccc(F)cc3)CC2)=C1c1ccccc1Cl`, the MIC50 is reported as 0.37 µg/mL (≈ 0.595 µM).
`CCn1cc(C(=O)O)c(=O)c2cc(F)c(N3CCN(CCOC4=C(c5cccc(Cl)c5)C(=O)OC4)CC3)nc21` showed an MIC50 of 15.3 µg/mL (≈ 27.5 µM).
For `O=C1OCC(OCCN2CCN(c3cc4c(cc3F)c(=O)c(C(=O)O)cn4-c3ccc(F)cc3)CC2)=C1c1cccc(Cl)c1`, the MIC50 was 0.75 µg/mL (≈ 1.21 µM).

Tested on: Staphylococcus aureus
Assay: Antimicrobial activity against […] Staphylococcus aureus ATCC 25923 after 8 to 10 hrs by MTT proliferation assay
Format: functional
Summary of the method: as §1
`CCn1cc(C(=O)O)c(=O)c2cc(F)c(N3CCN(CCOC4=C(c5ccccc5)C(=O)OC4)CC3)cc21` showed an MIC50 of 18.9 µg/mL (≈ 36.2 µM).
Work on `CCn1cc(C(=O)O)c(=O)c2cc(F)c(N3CCN(CCOC4=C(c5ccccc5)C(=O)OC4)CC3)nc21` yielded an MIC50 of 6.8 µg/mL (≈ 13 µM).
`O=C1OCC(OCCN2CCN(c3cc4c(cc3F)c(=O)c(C(=O)O)cn4-c3ccc(F)cc3)CC2)=C1c1ccccc1` gave an MIC50 of 0.69 µg/mL (≈ 1.17 µM).
With `O=C1OCC(OCCN2CCN(c3cc4c(cc3F)c(=O)c(C(=O)O)cn4C3CC3)CC2)=C1c1ccccc1` the MIC50 was 0.64 µg/mL (≈ 1.2 µM).
Compound `CCn1cc(C(=O)O)c(=O)c2cc(F)c(N3CCN(CCOC4=C(c5ccccc5F)C(=O)OC4)CC3)cc21` has an MIC50 of 3.3 µg/mL (≈ 6.12 µM).
In the case of `CCn1cc(C(=O)O)c(=O)c2cc(F)c(N3CCN(CCOC4=C(c5ccccc5F)C(=O)OC4)CC3)nc21`, the MIC50 is reported as 2.6 µg/mL (≈ 4.81 µM).
In the case of `O=C1OCC(OCCN2CCN(c3cc4c(cc3F)c(=O)c(C(=O)O)cn4-c3ccc(F)cc3)CC2)=C1c1ccccc1F`, the MIC50 is reported as 0.21 µg/mL (≈ 0.347 µM).
`O=C1OCC(OCCN2CCN(c3cc4c(cc3F)c(=O)c(C(=O)O)cn4C3CC3)CC2)=C1c1ccccc1F` gave an MIC50 of 0.19 µg/mL (≈ 0.344 µM).
Compound `O=C1OCC(OCCN2CCN(c3cc4c(cc3F)c(=O)c(C(=O)O)cn4C3CC3)CC2)=C1c1ccc(F)cc1` has an MIC50 of 0.24 µg/mL (≈ 0.435 µM).
With `O=C1OCC(OCCN2CCN(c3cc4c(cc3F)c(=O)c(C(=O)O)cn4-c3ccc(F)cc3)CC2)=C1c1ccc(F)cc1` the MIC50 was 0.34 µg/mL (≈ 0.561 µM).
With `CCn1cc(C(=O)O)c(=O)c2cc(F)c(N3CCN(CCOC4=C(c5ccccc5Cl)C(=O)OC4)CC3)cc21` the MIC50 was 0.43 µg/mL (≈ 0.773 µM).
Work on `O=C1OCC(OCCN2CCN(c3cc4c(cc3F)c(=O)c(C(=O)O)cn4-c3ccc(F)cc3)CC2)=C1c1ccccc1Cl` yielded an MIC50 of 0.25 µg/mL (≈ 0.402 µM).
`CCn1cc(C(=O)O)c(=O)c2cc(F)c(N3CCN(CCOC4=C(c5cccc(Cl)c5)C(=O)OC4)CC3)nc21` showed an MIC50 of 8.7 µg/mL (≈ 15.6 µM).
`O=C1OCC(OCCN2CCN(c3cc4c(cc3F)c(=O)c(C(=O)O)cn4-c3ccc(F)cc3)CC2)=C1c1cccc(Cl)c1` gave an MIC50 of 0.44 µg/mL (≈ 0.707 µM).

Tested on: not listed separately
Assay: Inhibition of Staphylococcus aureus TyrRS expressed in Escherichia coli assessed as tRNA aminoacylation pre-incubated for 10 mins using Escherichia coli MRE600 tRNA and L-[ring-3,5-3H]tyrosine by liquid scintillation counting
Summary of the method: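 S. aureus TyrRS overexpressed in E. coli and purified to about 98% (SDS–PAGE). Enzyme (0.2 nM) preincubated with inhibitor range 10 min at room temperature, then prewarmed mix added at 37 °C. Aliquots quenched in cold 7% TCA, filtered, scintillation counted. Kept linear, under 50% tRNA acylation.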
`O=C1OCC(OCCN2CCN(c3cc4c(cc3F)c(=O)c(C(=O)O)cn4C3CC3)CC2)=C1c1ccccc1` showed an IC50 of 7.12 µM.
Compound `O=C1OCC(OCCN2CCN(c3cc4c(cc3F)c(=O)c(C(=O)O)cn4-c3ccc(F)cc3)CC2)=C1c1ccccc1F` has an IC50 of 2.81 µM.
Compound `O=C1OCC(OCCN2CCN(c3cc4c(cc3F)c(=O)c(C(=O)O)cn4C3CC3)CC2)=C1c1ccccc1F` has an IC50 of 0.12 µM.
Compound `O=C1OCC(OCCN2CCN(c3cc4c(cc3F)c(=O)c(C(=O)O)cn4C3CC3)CC2)=C1c1ccc(F)cc1` has an IC50 of 1.29 µM.
`O=C1OCC(OCCN2CCN(c3cc4c(cc3F)c(=O)c(C(=O)O)cn4-c3ccc(F)cc3)CC2)=C1c1ccccc1Cl` gave an IC50 of 6.37 µM.

Biological target: DNA gyrase (Escherichia coli, UniProt P0AES4+P0AES6)
Assay: Inhibition of Escherichia coli DNA gyrase assessed as reduction in enzyme-mediated DNA supercoiling using relaxed pBR322 substrate incubated for 60 mins by electrophoresis method
Format: protein-complex assay
For `O=C1OCC(OCCN2CCN(c3cc4c(cc3F)c(=O)c(C(=O)O)cn4C3CC3)CC2)=C1c1ccccc1`, the IC50 was 5.77 µM.
Work on `O=C1OCC(OCCN2CCN(c3cc4c(cc3F)c(=O)c(C(=O)O)cn4-c3ccc(F)cc3)CC2)=C1c1ccccc1F` yielded an IC50 of 3.69 µM.
Compound `O=C1OCC(OCCN2CCN(c3cc4c(cc3F)c(=O)c(C(=O)O)cn4C3CC3)CC2)=C1c1ccccc1F` has an IC50 of 1.15 µM.
With `O=C1OCC(OCCN2CCN(c3cc4c(cc3F)c(=O)c(C(=O)O)cn4C3CC3)CC2)=C1c1ccc(F)cc1` the IC50 was 2.84 µM.
`O=C1OCC(OCCN2CCN(c3cc4c(cc3F)c(=O)c(C(=O)O)cn4-c3ccc(F)cc3)CC2)=C1c1ccccc1Cl` showed an IC50 of 4.05 µM.
